Screening data as filed in PubChem BioAssay.
NPY-Y2 PAM-ag: potentiators or agonists of human neuropeptide Y receptor Y2 | P49146 | cells expressing NPY-Y2, potentiator/agonist read-out | activation, % at 3.6 µM | actives 0.45% (n = 220,000); in the data active = activation above about 27%;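 also: cells stimulated with NPY near EC25 plus isoproterenol at EC100; 0% = vehicle plus submaximal agonist and 100% = vehicle plus saturating agonist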
NPY-Y1 PAM-ag: human NPY-Y1 potentiation or agonism, primary screen. P25929. NPY-Y1 expressing cells, potentiator/agonist activation. activation, % at 3.6 µM. actives 0.37% (n = 220,000). AID 1304; in the data active = activation above about 33%, passing the limit was not always enough;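 also: cells stimulated with NPY at EC10 then isoproterenol at EC100; 0% = low agonist plus stimulus and 100% = saturating agonist plus stimulus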
Target sequence (P25929 whole entry, looked up): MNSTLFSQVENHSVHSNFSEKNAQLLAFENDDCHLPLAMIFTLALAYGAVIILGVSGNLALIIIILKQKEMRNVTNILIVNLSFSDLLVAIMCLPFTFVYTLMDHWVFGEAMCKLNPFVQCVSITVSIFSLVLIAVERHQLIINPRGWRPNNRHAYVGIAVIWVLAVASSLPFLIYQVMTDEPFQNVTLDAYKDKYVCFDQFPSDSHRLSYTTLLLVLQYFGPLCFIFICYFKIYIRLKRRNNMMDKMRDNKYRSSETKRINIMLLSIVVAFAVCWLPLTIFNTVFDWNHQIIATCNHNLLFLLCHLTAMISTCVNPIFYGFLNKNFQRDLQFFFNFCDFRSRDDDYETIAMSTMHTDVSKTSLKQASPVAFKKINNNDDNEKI
NPY-Y1 antag: antagonists of human neuropeptide Y receptor Y1. AID 1040. inhibition, % at 3.6 µM. P25929. HEK293-CNG Y1 cells, membrane potential fluorescence; NPY at EC95, then isoproterenol. actives 1% (n = 200,000);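 active = inhibition above the campaign mean inhibition of all tested compounds plus 3 SD, cut at about 20% in these data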;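 also: 0% = DMSO wells given NPY plus isoproterenol and 100% = isoproterenol alone without NPY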
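Material: HEK293 Y1/CNG channel cell line; also added: NPY (25 nM), isoproterenol (1 µM), Ro 20-1724 (25 µM); doses: one concentration, 3.6 µM, in 0.4% DMSO; schedule: compound incubation 1 h at room temperature, readout 45 min post-stimulation; technique: membrane potential fluorescence; measure: fluorescence ratio normalized to % inhibition between controls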
S1P4 antagonist: blocks the human S1P4 receptor; O95977; S1P4-expressing cells, antagonist mode, reporter read-out; inhibition, % at 4.98 µM; actives 0.26% (n = 220,000); AID 1510; in the data active = inhibition above about 29%;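 also: 0% = wells stimulated with agonist and 100% = vehicle wells without agonist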
S1P4 ag: agonists of human S1P4 receptor | O95977 | S1P4-expressing cell line, agonist reporter assay | activation, % at 4.98 µM | actives 0.35% (n = 220,000) | AID 1509; in the data active = activation above about 11%;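 also: 0% = DMSO vehicle and 100% = reference agonist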
NPY Y2 blocker: NPY-Y2 (human) receptor antagonism; P49146; NPY-Y2 expressing cells, antagonist mode; inhibition, % at 2.7 µM; actives 0.99% (n = 140,000);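 also: 0% = vehicle with agonist challenge and 100% = reference antagonist with challenge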
NPY-Y1 ant conf: human NPY-Y1 antagonism, confirmation; AID 1254; shares compounds with NPY-Y1 antag; inhibition, % at 3.6 µM; HEK293-CNG NPY-Y1, membrane potential fluorescence, cAMP; NPY challenge against isoproterenol-raised cAMP; actives 21% (n = 1,200); in the data active = inhibition above about 20%;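 also: 0% = vehicle with agonist plus stimulus and 100% = stimulus alone without agonist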
NPY2 antag ctr: antagonizes human NPY-Y2, counter-screen to NPY-Y1 antagonists; inhibition, % at 3.6 µM; actives 28% (n = 1,200); HEK293 NPY-Y2 CNG membrane potential fluorescence, antagonism; cells given NPY, then isoproterenol; AID 1255; shares compounds with NPY-Y1 antag;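 also: 0% = DMSO with agonist challenge and 100% = reference antagonist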
* hit, by the source's call; nt = no result shown. A selection: hits, their analogues and other compounds. The true share with any hit is near 2.4%. Rule as the data show it, unless noted: active = inhibition above about 17%; inactive = the rest.

SMILES	NPY-Y2 PAM-ag	NPY-Y1 PAM-ag	NPY-Y1 antag	S1P4 antagonist	S1P4 ag	NPY Y2 blocker	NPY-Y1 ant conf	NPY2 antag ctr
CCOc1ccc(-c2cc(CCCC(=O)Nc3cccc(OC)c3)no2)cc1	-13	-12	21*	-12	-1	8	11	21*
CCc1ccc(C(=O)Nc2ccc(OC)c(S(=O)(=O)N3CCOCC3)c2)cc1	3	-5	0	1	0	nt	nt	nt
O=C(Nc1ccc(F)cc1)c1sccc1SCc1cccc(C(F)(F)F)c1	-32	-15	25*	-6	0	13	9	10
O=[N+]([O-])c1cc(Cl)ccc1N1CCCC1	-3	4	7	5	-1	nt	nt	nt
CCc1sc(C(=O)Nc2cc(Cl)ccc2N2CCCCC2)cc1C	-3	-5	21*	17	1	8	1	6
Clc1ccc(-c2cc(CSc3ccccc3)on2)cc1	-3	-43	8	-7	1	15	nt	nt
CCC(=O)N(CCC(Cc1ccccc1)c1ccco1)Cc1ccco1 (configuration not stated)	-15	-24	42*	8	1	nt	13	7
O=C(O)c1cc2c(s1)-c1ccccc1CC2	-16	-31	21*	11	2	13	10	13
COc1ccc(COCC(O)CN(Cc2ccccc2)C(C)C)cc1OC (configuration not stated)	4	3	2	-10	2	nt	nt	nt
c1ccc(CN(Cc2cccs2)C(c2cccs2)c2nnnn2C2CCCC2)cc1 (configuration not stated)	-18	-15	21*	10	-3	16	17	6
CC(C)C(OC(=O)CCCC(=O)Nc1nccs1)C(=O)NC1CCCCC1 (configuration not stated)	-9	13	1	3	-2	nt	nt	nt
CC(C)=C(NC(=O)c1ccccc1)C(=O)N1CCOCC1	13	13	22*	7	3	2	-2	0
CCOc1ccc2c(c1)C(=O)c1cc(OCC(=O)O)ccc1-2	3	-3	nt	-10	-1	nt	nt	nt
COC(=O)c1cn(NC(=O)c2cccnc2)c(=O)c2ccccc12	-12	-24	4	-4	-1	9	nt	nt
CCOC(=O)c1c(CSc2cccs2)n(C)c2cc(Br)c(O)c(CN(C)C)c12	-53	-60	59*	8	1	nt	51*	48*
O=C(N/N=C\c1ccccc1)c1ccccc1-n1cccc1	-8	-6	7	-28	1	nt	nt	nt
O=C(COC(=O)CCSc1ccc(Cl)cc1)NCc1ccc(Cl)cc1	-25	-33	11	-7	-2	9	nt	nt
Cc1ccc(Nc2nnc(SCC(=O)c3ccc(Br)s3)s2)c(C)c1	-1	-24	0	-10	-1	6	nt	nt
O=[N+]([O-])c1cccc(C(=S)N2CCN(c3ccc(F)cc3)CC2)c1	3	3	-3	4	1	nt	nt	nt
CCOC(=O)C1(Cc2ccccc2)CCN(Cc2cccc3c2OCO3)CC1	-5	-17	19	-11	2	nt	nt	nt
Cc1ccc(C)c(C(=O)CN2C3=NCCCN3c3ccccc32)c1	-2	-5	26*	-1	1	8	11	12
Cc1nn(C(C)C(=O)NCc2ccco2)c(C)c1[N+](=O)[O-] (configuration not stated)	3	3	1	-3	4	nt	nt	nt
CCOC(=O)c1cnc2ccc(OC)cc2c1Nc1ccc2c(c1)OCCO2	-14	-33	39*	-1	4	9	13	8
